Measurements published in ChEMBL document CHEMBL1145959, “Design and synthesis of 8-hydroxy-[1,6]naphthyridines as novel inhibitors of HIV-1 integrase in vitro and in infected cells” (J Med Chem, 2003).

Key:
[1] = molecular target: Human immunodeficiency virus type 1 integrase (Human immunodeficiency virus 1, UniProt Q7ZJM1); assay: Compound was tested for its ability to inhibit the strand transfer of the integration process catalyzed by HIV integrase
[2] = test system: MT4; assay: Cell culture inhibitory concentration which inhibits 95% spread of HIV infection in cell culture, using HIV-1 IIIB variant and MT-4 T-lymphoid cells; type: functional; conditions: Homo sapiens, read-out: CIC95
[3] = test system: MT4; assay: Cytotoxicity of compound was determined on MT-4 cells; type: functional, Homo sapiens
In short: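 MT-4 cultures incubated 4 days with inhibitor. Toxicity scored by visual inspection for cytopathic effects: gross morphological changes, altered growth pattern, and metabolic change seen as lack of change in the medium pH indicator. Cell numbers also checked; cells typically double at least 4 times over the 4 days.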

[4] = Peak plasma level of compound (10 mg/kg) administered orally to rats after 60 min was determined; type: ADME, organism-based; design: dose 10 mg/kg, route oral; conditions: rat, po
In short: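 Rats dosed orally at 10 mg/kg as a 3.0 mg/mL aqueous solution with 1% methylcellulose and 1% DMSO. Plasma concentration followed over time, with Cmax taken as the peak plasma level.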

Chain of Human immunodeficiency virus type 1 integrase (Q7ZJM1 whole entry): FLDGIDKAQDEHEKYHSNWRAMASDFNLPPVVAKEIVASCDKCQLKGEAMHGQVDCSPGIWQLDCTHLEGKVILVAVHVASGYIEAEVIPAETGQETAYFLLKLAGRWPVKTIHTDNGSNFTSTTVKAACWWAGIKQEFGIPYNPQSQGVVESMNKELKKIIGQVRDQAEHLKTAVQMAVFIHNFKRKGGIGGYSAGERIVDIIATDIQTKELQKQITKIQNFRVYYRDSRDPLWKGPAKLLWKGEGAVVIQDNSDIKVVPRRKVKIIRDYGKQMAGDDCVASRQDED

O=C(c1cc(Cc2ccccc2)ccn1)c1ccc2cccnc2c1O
IC50 [1]: 50 nM | IC95 [2]: 2500 nM | Cytotoxicity [3]: 2.5 µM

O=C(O)C(=O)CC(=O)c1cccc(Cc2ccccc2)c1
IC50 [1]: 10 nM | IC95 [2]: 1110 nM | Cytotoxicity [3]: >50 µM

O=C(c1cccc(Cc2ccccc2)c1)c1ncc2cccnc2c1O
IC50 [1]: 40 nM | IC95 [2]: 6200 nM | Cytotoxicity [3]: 12.5 µM

O=c1c2cc(Cc3ccccc3)ccc2oc2ccc(O)c(O)c12
IC50 [1]: 600 nM | IC95 [2]: 6000 nM | Cytotoxicity [3]: 3 µM

O=C(c1cc(Cc2ccccc2)cc(CN2CCCS2(=O)=O)c1)c1ncc2cccnc2c1O
Cmax [4]: 1170 nM | IC50 [1]: 10 nM | IC95 [2]: 390 nM | Cytotoxicity [3]: >12.5 µM

O=C(c1cccc(Cc2ccccc2)c1)c1oc2cccnc2c1O
IC50 [1]: 1000 nM | IC95 [2]: > 50000 nM | Cytotoxicity [3]: 12.5 µM

O=C(c1cccc(Cc2ccccc2)c1)c1ccc2cccnc2c1O
IC95 [2]: 5000 nM | Cytotoxicity [3]: 1.25 µM
